Blank lines part the entries; values can stand above or below the molecule they belong to. Peptide text beside a SMILES is read from it. * marks the point of attachment. Cbz = O=C(OCc1ccccc1)*
Tests used:
[1] = biological target: T1, sEH (Homo sapiens, UniProt P34913); experiment: sEH degradation in HepG2 cells by immunoblot; format: cell-based; conditions: for effect of co-treatment on sEH degradation induced by 1a: co-treatment with 1a, immunoblot
T1 sequence (P34913 1-555): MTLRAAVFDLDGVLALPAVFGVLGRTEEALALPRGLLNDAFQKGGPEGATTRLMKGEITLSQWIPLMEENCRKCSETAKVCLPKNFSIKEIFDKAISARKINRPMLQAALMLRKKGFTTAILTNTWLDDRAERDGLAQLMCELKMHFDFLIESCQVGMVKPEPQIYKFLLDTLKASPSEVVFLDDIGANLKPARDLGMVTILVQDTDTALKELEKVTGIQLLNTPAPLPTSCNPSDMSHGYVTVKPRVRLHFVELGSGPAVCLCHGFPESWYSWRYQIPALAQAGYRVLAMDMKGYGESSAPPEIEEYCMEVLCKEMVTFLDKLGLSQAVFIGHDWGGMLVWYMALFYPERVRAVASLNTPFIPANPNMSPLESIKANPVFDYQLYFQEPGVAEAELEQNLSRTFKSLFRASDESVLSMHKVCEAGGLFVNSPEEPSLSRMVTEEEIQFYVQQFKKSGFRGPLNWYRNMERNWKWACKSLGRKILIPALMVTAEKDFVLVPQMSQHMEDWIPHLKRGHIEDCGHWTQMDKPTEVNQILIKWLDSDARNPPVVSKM

[2] = biological target: T1, sEH; experiment: Residual sEH hydrolase activity of treated HepG2 cells; format: cell-based; conditions: HepG2, 1 μM, 24 h
[3] = biological target: T1, sEH; experiment: Immunofluorescence colocalization of sEH with compartment markers; format: cell-based; conditions: co-treatment with 1a
Method in brief: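 Fixed in 4% paraformaldehyde for 20 min, permeabilised with 0.02% Triton X-100, blocked 1 h at room temperature in 5% goat serum with 1% BSA. Mouse anti-sEH plus rabbit anti-LAMP2 at 4 °C overnight; Alexa Fluor 647/488 secondaries (1:500) for 1 h; DAPI 10 min. Imaged at 20x by high-content imaging, automated analysis. Colocalisation area normalised to cell count.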

[4] = system: EPHX2; experiment: sEH transcription by qRT-PCR; format: cell-based, human
[5] = biological target: T1, sEH; experiment: sEH level in CRBN-knockout HEK293T cells; format: cell-based
Method in brief: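 CRBN knockout HEK293T cells were maintained in high-glucose (4.5 g/L) DMEM with 10% fetal bovine serum, 100 units/mL penicillin and streptomycin.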

Molecule: trans-4-[4-(3-trifluoromethoxyphenyl-1-ureido)-cyclohexyloxy]-benzoic acid [Compound 1]
effect of co-treatment on sEH degradation induced by 1a [1]: counteract the degradation effect
sEH hydrolase activity after treatment [2]: only slight inhibition

Molecule: CO/C1=C\C(C)=C\[C@@H](C)[C@@H](O)[C@@H](C)C/C(C)=C/C=C/[C@H](OC)[C@@H]([C@@H](C)[C@@H](O)[C@H](C)[C@@]2(O)C[C@@H](O)[C@H](C)[C@@H](C(C)C)O2)OC1=O [BafA1, bafilomycin A1]
effect of co-treatment on sEH degradation induced by 1a [1]: blocked the degradation
effect of co-treatment on 1a-promoted sEH colocalization with LAMP2 [3]: reversed this trend

Molecule: CC(C)C[C@@H](C=O)NC(=O)[C@H](CC(C)C)NC(=O)[C@H](CC(C)C)NC(=O)OCc1ccccc1 [MG132] (Cbz-Leu-Leu-Leu-aldehyde)
effect of co-treatment on sEH degradation induced by 1a [1]: failed to block the degradation induced by PROTAC 1a and instead promoted sEH degradation
effect on transcription of sEH [4]: did not affect
effect on sEH level in CRBN-knockout cells [5]: neither 1a nor MG132 affect sEH level

Now from value to molecule, other results behind:

effect of co-treatment on sEH degradation induced by 1e and 2a ([1]; co-treatment with 1e or 2a): failed to block the degradation
Molecule: CC(C)C[C@H](NC(=O)[C@H](Cc1ccccc1)NC(=O)c1cnccn1)B(O)O [BTZ, bortezomib]
effect of co-treatment on sEH degradation induced by 1a [1]: slightly reversed the sEH degradation induced by 1a but higher concentrations failed to block

effect of co-treatment on sEH degradation induced by 1a [1]: failed to rescue the sEH degradation
Molecule: N#Cc1ccc(COC[C@H]2O[C@@H](n3c(NCc4ccc(Cl)c(Cl)c4)nc4c(N)ncnc43)[C@H](O)[C@@H]2O)cc1 [VER155008]

effect of co-treatment on sEH degradation induced by 1a [1]: blocked the sEH degradation
Molecule: NS(=O)(=O)OC[C@@H]1C[C@@H](n2ccc3c(N[C@H]4CCc5ccccc54)ncnc32)C[C@@H]1O [MLN4924]

Reference: publication PMC10586715 (ACS chemical biology, 2023)
